Assay results: ChEMBL document CHEMBL1132229, “3,7-Disubstituted-1,2,3,4-tetrahydroisoquinolines display remarkable potency and selectivity as inhibitors of phenylethanolamine N-methyltransferase versus the alpha2-adrenoceptor” (J Med Chem, 1999)

Legend:
[1] = Relative affinity for PNMT and alpha2 adrenergic receptors
[2] = molecular target: T1, Phenylethanolamine N-methyltransferase (Bos taurus) (UniProt P10938); assay: Stereo selectivity ratio for PNMT(-)/(+ ) activities
T1 sequence (whole entry): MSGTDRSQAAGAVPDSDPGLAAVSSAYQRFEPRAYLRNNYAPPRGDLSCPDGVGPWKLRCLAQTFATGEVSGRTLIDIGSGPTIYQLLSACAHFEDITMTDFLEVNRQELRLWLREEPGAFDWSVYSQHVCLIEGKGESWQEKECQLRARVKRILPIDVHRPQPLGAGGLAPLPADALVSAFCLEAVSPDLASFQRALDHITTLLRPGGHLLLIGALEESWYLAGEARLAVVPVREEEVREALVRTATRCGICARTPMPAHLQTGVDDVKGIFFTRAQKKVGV

[3] = molecular target: T2, Phenylethanolamine N-methyltransferase (Bos taurus, UniProt P10938); assay: Inhibition of bovine adrenal Phenylethanolamine N-Methyltransferase
T2 sequence (P10938 whole entry): T1 sequence (whole entry)

[4] = molecular target: Adrenergic receptor alpha-2 (Rattus norvegicus) (UniProt P22086+P19328+P22909); assay: Stereo selectivity ratio for alpha-2(-)/(+) activities
[5] = molecular target: T3, Adrenergic receptor alpha-2 (Rattus norvegicus, UniProt P22086+P19328+P22909); assay: In vitro binding affinity towards cortical membranes of male Sprague-Dawley rats alpha-2 adrenergic receptor by replacing [3H]clonidine
T3 sequence (P22086 whole entry): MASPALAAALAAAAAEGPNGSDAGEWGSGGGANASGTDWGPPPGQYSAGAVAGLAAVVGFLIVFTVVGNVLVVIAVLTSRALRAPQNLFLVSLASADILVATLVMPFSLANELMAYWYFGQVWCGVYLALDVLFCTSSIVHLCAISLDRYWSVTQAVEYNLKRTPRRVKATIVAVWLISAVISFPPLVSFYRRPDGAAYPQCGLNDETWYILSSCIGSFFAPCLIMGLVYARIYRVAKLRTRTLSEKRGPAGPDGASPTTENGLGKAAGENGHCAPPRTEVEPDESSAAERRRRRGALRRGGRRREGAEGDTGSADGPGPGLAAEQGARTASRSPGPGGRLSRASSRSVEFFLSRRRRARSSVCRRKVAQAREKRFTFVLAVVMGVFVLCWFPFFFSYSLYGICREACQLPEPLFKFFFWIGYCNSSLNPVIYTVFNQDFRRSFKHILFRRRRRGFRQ
T3 sequence (P19328 whole entry): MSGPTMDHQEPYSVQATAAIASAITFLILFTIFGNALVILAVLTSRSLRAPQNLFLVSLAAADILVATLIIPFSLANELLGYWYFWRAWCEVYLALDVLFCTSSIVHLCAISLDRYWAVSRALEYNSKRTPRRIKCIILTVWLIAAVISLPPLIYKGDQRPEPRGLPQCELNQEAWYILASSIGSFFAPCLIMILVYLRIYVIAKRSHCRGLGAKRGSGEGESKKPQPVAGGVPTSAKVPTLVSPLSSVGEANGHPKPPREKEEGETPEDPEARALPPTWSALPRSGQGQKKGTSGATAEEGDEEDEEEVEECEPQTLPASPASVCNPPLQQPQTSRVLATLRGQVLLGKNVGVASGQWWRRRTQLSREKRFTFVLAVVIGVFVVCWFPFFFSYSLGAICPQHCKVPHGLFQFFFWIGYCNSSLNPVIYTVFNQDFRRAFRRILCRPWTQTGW
T3 sequence (P22909 whole entry): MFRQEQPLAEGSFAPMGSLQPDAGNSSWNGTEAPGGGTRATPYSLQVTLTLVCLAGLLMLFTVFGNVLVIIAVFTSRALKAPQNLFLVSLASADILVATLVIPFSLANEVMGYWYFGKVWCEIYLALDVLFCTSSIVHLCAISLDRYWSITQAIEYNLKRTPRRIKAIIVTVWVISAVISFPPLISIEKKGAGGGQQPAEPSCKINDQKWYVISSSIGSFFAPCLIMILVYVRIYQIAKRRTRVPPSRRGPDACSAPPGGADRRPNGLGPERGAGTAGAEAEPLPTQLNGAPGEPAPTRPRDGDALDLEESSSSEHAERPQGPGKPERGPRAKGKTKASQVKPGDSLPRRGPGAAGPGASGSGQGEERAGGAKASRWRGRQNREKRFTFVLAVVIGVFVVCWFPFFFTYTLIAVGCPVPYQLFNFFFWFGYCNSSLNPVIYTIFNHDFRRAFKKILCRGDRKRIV
Summary of the method: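 Rat cortex (male Sprague-Dawley) homogenised in ice-cold 50 mM Tris/HCl pH 7.7, washed by three 50000g spins. Tissue incubated with 4.0 nM [3H]clonidine (final) and drug at five concentrations over a 16-fold range, 25 °C for 30 min. Bound ligand collected by vacuum filtration on GF/B filters and counted. Nonspecific binding set with 2 μM phentolamine. Quadruplicate. IC50 from log-probit analysis; Ki = IC50/(1+[clonidine]/KD).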

[6] = molecular target: T3, Adrenergic receptor alpha-2; assay: Displacement of [3H]clonidine from Alpha-2 adrenergic receptor of rat cortical membranes; assay type: cell membranes, Membrane
Summary of the method: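 Male Sprague-Dawley rat cortex homogenized in ice-cold 50 mM Tris/HCl (pH 7.7 at 25 °C), washed by three 50000g spins, resuspended at 200 volumes. [3H]clonidine 4.0 nM final; 25 °C, 30 min; terminated by vacuum filtration on GF/B filters and scintillation counting. Nonspecific binding with 2 μM phentolamine.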

[7] = molecular target: T2, Phenylethanolamine N-methyltransferase; assay: In vitro inhibitory activity against bovine adrenal phenylethanolamine N-methyl transferase
[8] = molecular target: T2, Phenylethanolamine N-methyltransferase; assay: In vitro inhibitory activity against bovine adrenal Phenylethanolamine N-Methyltransferase (for +- stereoisomer)

SMILES	Selectivity [1]	Ki [3]	other results
C[C@@H]1Cc2ccc([N+](=O)[O-])cc2CN1	41	1.3 µM	Ratio [2]: 5.2; Ratio [4]: 2.8
CCC1Cc2ccccc2CN1 (centres undefined)			Ki [5]: 0.66 µM
CC1Cc2ccc([N+](=O)[O-])cc2CN1 (centres undefined)	63	0.49 µM	Ki [6]: 31 µM
NS(=O)(=O)c1ccc2c(c1)CNC(CO)C2 (centres undefined)	4100	0.34 µM	
C[C@H]1Cc2ccc([N+](=O)[O-])cc2CN1		0.25 µM	
COC(=O)C1Cc2ccccc2CN1 (centres undefined)			Ki [6]: 11 µM
CS(=O)(=O)c1ccc2c(c1)CNC(CO)C2 (centres undefined)	1000	0.64 µM	
O=[N+]([O-])c1ccc2c(c1)CNC(CO)C2 (centres undefined)		0.29 µM	
NC(=O)C1Cc2ccccc2CN1 (centres undefined)			Ki [6]: 250 µM
OC[C@H]1Cc2ccccc2CN1	7.9	0.56 µM	Ratio [2]: 27; Ratio [4]: 3.9
O=C(O)C1Cc2ccccc2CN1 (centres undefined)			Ki [7]: > 2000 µM

Further lines, with some results ahead:

Selectivity [1]	Ki [3]	SMILES	other results
	0.9 µM	O=[N+]([O-])c1ccc2c(c1)CN[C@H](CO)C2	
1.1	15 µM	OC[C@@H]1Cc2ccccc2CN1	
0.3	9.2 µM	COCC1Cc2ccccc2CN1 (centres undefined)	
	0.24 µM	O=[N+]([O-])c1ccc2c(c1)CN[C@@H](CO)C2	
6		OCC1Cc2ccccc2CN1 (centres undefined)	Ki [8]: 1.1 µM
